Test results reported in ChEMBL document CHEMBL4477203 (J Med Chem, 2016).
Numbered stars: 1 amine (or outer) side, 2 acyl side, 3 side chain; on linkers, the order of the positions; unused ones are H or OH. Bridge positions count the residues as written; N and C are the ends. Square brackets hold non-standard residues; d marks the D form. Peptide text beside a SMILES is read from it. I, II: the chains in the order shown. X2 = NCCCCNC(=O)/N=C(\N)NCCC[C@H](N[*:1])C(=O)[*:2]; Suberoyl = O=C(CCCCCCC(=O)[*:2])[*:1]

Columns and labels:
[1] = target: T1, Neuropeptide Y receptor type 4 (Homo sapiens, UniProt P50391); experiment: Displacement of [3H](2R,7R)-10 from human NPY Y4 receptor expressed in CHO cells co-expressing Gqi5-mtAEQ after 90 mins in presence of L-15 medium by liquid scintillation counting; assay type: cell-based
T1 sequence (P50391 whole entry): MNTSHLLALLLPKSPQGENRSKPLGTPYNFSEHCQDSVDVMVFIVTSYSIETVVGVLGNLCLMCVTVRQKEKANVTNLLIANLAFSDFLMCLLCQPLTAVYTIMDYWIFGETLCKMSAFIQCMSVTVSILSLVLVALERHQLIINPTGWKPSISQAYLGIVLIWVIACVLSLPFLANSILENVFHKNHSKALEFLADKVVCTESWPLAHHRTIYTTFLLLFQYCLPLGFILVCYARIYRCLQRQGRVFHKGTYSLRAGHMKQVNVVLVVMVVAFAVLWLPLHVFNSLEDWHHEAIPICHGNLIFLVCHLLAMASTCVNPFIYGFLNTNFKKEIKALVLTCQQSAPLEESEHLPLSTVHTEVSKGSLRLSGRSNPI

[2] = target: T1, Neuropeptide Y receptor type 4; experiment: Displacement of [3H]18 from human NPY Y4 receptor expressed in CHO cells co-expressing Gqi5-mtAEQ after 90 mins by liquid scintillation counting; assay type: cell-based
[3] = target: T1, Neuropeptide Y receptor type 4; experiment: Intrinsic activity at human NPY Y4 receptor expressed in CHO cells co-expressing Gqi5-mtAEQ assessed as induction of calcium mobilization by aequorin luminescence assay relative to pancreatic polypeptide; assay type: functional, cell-based
Summary of the method: (§1)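 Luminescence was integrated as area under the curve and normalized to the response to 1 µM PP. Data are means ± SEM of at least 3 independent experiments, each run in triplicate.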

[4] = target: T1, Neuropeptide Y receptor type 4; experiment: Agonist activity at human NPY Y4 receptor expressed in HEK293 cells co-expressing CRE-Luc gene assessed as inhibition of forskolin stimulated luciferase activity after 4.5 hrs by luminescence assay; assay type: functional, cell-based
Summary of the method: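 HEK293 cells stably co-transfected with a CRE-controlled firefly luciferase reporter and hY4R, tested in phenol-red-free DMEM, pH 7.4. The maximal inhibition by PP was set to 0% activity (α = 1.0). Data are means ± SEM of at least 3 experiments in triplicate.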

[5] = target: T1, Neuropeptide Y receptor type 4; experiment: Intrinsic activity at human NPY Y4 receptor expressed in HEK293 cells co-expressing CRE-Luc gene assessed as inhibition of forskolin stimulated luciferase activity after 4.5 hrs by luminescence assay relative to pancreatic polypeptide; assay type: functional, cell-based
Summary of the method: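 HEK293 cells stably co-transfected with a CRE-controlled firefly luciferase reporter and hY4R, tested in phenol-red-free DMEM, pH 7.4. […] The maximal inhibition by PP was set to 0% activity (α = 1.0). Data are means ± SEM of at least 3 experiments in triplicate.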

[6] = target: T2, Neuropeptide Y receptor type 1 (Homo sapiens) (UniProt P25929); experiment: Antagonist activity at human NPY Y1 receptor expressed in human HEL cells assessed as inhibition of the pNPY-stimulated intracellular [Ca2+] mobilization by Fura-2 based luminescence spectrometry; assay type: functional, cell-based
T2 sequence (whole entry): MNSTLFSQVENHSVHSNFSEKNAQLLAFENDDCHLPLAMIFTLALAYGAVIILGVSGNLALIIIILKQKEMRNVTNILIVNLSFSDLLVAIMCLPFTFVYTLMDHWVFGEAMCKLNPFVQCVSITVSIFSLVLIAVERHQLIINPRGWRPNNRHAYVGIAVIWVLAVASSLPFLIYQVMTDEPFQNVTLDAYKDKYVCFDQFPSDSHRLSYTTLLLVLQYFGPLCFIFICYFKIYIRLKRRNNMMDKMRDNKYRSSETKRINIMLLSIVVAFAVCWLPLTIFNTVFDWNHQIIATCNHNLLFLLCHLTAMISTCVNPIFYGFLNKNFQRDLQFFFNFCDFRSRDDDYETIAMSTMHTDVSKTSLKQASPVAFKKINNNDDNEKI
Summary of the method: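 Functional Y1R assay on HEL cells, which express Y1R endogenously. Intracellular Ca2+ was read with Fura-2 on a luminescence spectrometer. Antagonism is expressed as Kb.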

[7] = target: T1, Neuropeptide Y receptor type 4; experiment: Agonist activity at human NPY Y4 receptor expressed in CHO cells co-expressing Gqi5-mtAEQ assessed as induction of calcium mobilization by aequorin luminescence assay; assay type: functional, cell-based; summary of the method: as §1
[8] = target: T3, Neuropeptide Y receptor type 1 (Homo sapiens, UniProt P25929); experiment: Displacement of [3H]UR-MK136 from human NPY Y1 receptor expressed in human MCF7 cells by liquid scintillation counting; assay type: cell-based
T3 sequence (P25929 whole entry): T2 sequence (whole entry)

[9] = target: T4, Neuropeptide Y receptor type 2 (Homo sapiens, UniProt P49146); experiment: Displacement of [3H]propionyl-pNPY from human NPY Y2 receptor expressed in CHO cells co-expressing Gqi5-mtAEQ after 90 mins by liquid scintillation counting; assay type: cell-based
T4 sequence (P49146 whole entry): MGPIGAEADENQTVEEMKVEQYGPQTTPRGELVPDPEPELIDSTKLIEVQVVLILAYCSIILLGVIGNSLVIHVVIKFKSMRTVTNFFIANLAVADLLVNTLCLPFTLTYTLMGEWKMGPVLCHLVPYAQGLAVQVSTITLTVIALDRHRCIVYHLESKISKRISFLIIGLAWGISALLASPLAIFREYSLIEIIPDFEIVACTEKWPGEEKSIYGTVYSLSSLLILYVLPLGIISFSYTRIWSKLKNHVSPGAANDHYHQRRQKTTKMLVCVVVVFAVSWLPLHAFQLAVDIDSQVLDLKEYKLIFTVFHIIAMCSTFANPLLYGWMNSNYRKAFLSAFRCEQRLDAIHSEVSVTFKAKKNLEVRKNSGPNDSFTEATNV
Summary of the method: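 Adherent CHO-hY2R-Gqi5-mtAEQ cells in buffer I with 1% BSA and 0.1 mg/mL bacitracin at 22 °C. […] Incubation was 90 min, followed by two ice-cold washes, lysis and scintillation counting.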

[10] = target: T1, Neuropeptide Y receptor type 4; experiment: Displacement of [3H](2R,7R)-10 from human NPY Y4 receptor expressed in CHO cells co-expressing Gqi5-mtAEQ after 90 mins in presence of sodium-free HEPES buffer by liquid scintillation counting; assay type: cell-based
[11] = target: T5, Neuropeptide Y receptor type 5 (Homo sapiens, UniProt Q15761); experiment: Displacement of [3H]propionyl-pNPY from human NPY Y5 receptor expressed in human HEC1b cells after 120 mins by liquid scintillation counting; assay type: cell-based
T5 sequence (Q15761 whole entry): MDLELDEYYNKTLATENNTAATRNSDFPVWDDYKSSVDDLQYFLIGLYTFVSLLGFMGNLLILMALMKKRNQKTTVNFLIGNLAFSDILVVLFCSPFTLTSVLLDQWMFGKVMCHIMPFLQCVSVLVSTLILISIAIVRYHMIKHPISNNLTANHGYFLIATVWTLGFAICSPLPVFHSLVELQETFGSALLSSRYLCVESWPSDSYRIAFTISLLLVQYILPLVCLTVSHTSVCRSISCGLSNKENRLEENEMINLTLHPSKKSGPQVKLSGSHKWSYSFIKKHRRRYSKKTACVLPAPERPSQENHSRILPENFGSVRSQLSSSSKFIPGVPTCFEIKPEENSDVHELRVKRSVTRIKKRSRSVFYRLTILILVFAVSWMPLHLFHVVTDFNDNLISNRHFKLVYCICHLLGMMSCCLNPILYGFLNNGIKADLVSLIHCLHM
Summary of the method: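 Adherent HEC-1B-hY5 cells in buffer II with 1% BSA and 0.1 mg/mL bacitracin at 22 °C. […] Incubation was 120 min, followed by ice-cold washes, lysis and scintillation counting.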

[12] = target: T1, Neuropeptide Y receptor type 4; experiment: Binding affinity to human NPY Y4 receptor expressed in CHO cells co-expressing Gqi5-mtAEQ after 90 mins in presence of sodium-free HEPES buffer by liquid scintillation counting; assay type: cell-based
[13] = target: T1, Neuropeptide Y receptor type 4; experiment: Binding affinity to human NPY Y4 receptor expressed in CHO cells co-expressing Gqi5-mtAEQ after 90 mins in presence of L-15 medium by liquid scintillation counting; assay type: cell-based
[14] = target: T1, Neuropeptide Y receptor type 4; experiment: Binding affinity to human NPY Y4 receptor expressed in CHO cells co-expressing Gqi5-mtAEQ assessed as apparent association rate constant after 2 to 180 mins by liquid scintillation counting; assay type: cell-based; settings: tested as the 3H-labelled form
Summary of the method: (§2)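 Adherent CHO-hY4-Gqi5-mtAEQ cells (about 90% confluent) in buffer I with 1% BSA and 0.1 mg/mL bacitracin at 22 °C. Tritiated radioligand was applied at 1.5 nM for 2–180 min. Wells were washed twice with ice-cold buffer I, lysed and counted. kobs was taken from ln[Beq/(Beq-Bt)] versus time. Data are means of 3 experiments in triplicate.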

[15] = target: T1, Neuropeptide Y receptor type 4; experiment: (§3) Binding affinity to human NPY Y4 receptor expressed in CHO cells co-expressing Gqi5-mtAEQ assessed as fast dissociation rate constant preincubated for 2 hrs followed by addition of (2R,7R)-Diaminooctanedioyl-bis(Tyr-Arg-Leu-Arg-Tyr-amide)Hexa(hydrotrifluoroacetate) by liquid scintillation counting; assay type: cell-based; settings: tested as the 3H-labelled form
[16] = target: T1, Neuropeptide Y receptor type 4; experiment: (§4) Binding affinity to human NPY Y4 receptor expressed in CHO cells co-expressing Gqi5-mtAEQ assessed as slow dissociation rate constant preincubated for 2 hrs followed by addition of (2R,7R)-Diaminooctanedioyl-bis(Tyr-Arg-Leu-Arg-Tyr-amide)Hexa(hydrotrifluoroacetate) by liquid scintillation counting; assay type: cell-based; settings: tested as the 3H-labelled form
[17] = target: T1, Neuropeptide Y receptor type 4; experiment: Binding affinity to human NPY Y4 receptor expressed in CHO cells co-expressing Gqi5-mtAEQ assessed as unspecific binding in presence of (2R,7R)-Diaminooctanedioyl-bis(Tyr-Arg-Leu-Arg-Tyr-amide)Hexa(hydrotrifluoroacetate) by liquid scintillation counting; assay type: cell-based; settings: tested as the 3H-labelled form
[18] = target: T1, Neuropeptide Y receptor type 4; experiment: Binding affinity to human NPY Y4 receptor expressed in CHO cells co-expressing Gqi5-mtAEQ assessed as time required for complete association by liquid scintillation counting; assay type: cell-based; settings: tested as the 3H-labelled form; summary of the method: as §2
[19] = target: T1, Neuropeptide Y receptor type 4; experiment: as §3, with “half life t1/2(1) at 1.5 uM incubated” for “rate constant preincubated”, “in presence of 200-fold excess” for “followed by addition”; assay type: cell-based; settings: tested as the 3H-labelled form
[20] = target: T1, Neuropeptide Y receptor type 4; experiment: as §4, with “half life t1/2(2) at 1.5 uM incubated” for “rate constant preincubated”, “in presence of 200-fold excess” for “followed by addition”; assay type: cell-based; settings: tested as the 3H-labelled form
[21] = target: T1, Neuropeptide Y receptor type 4; experiment: as §4, with “dissociation” for “dissociation rate”, “at 1.5 uM incubated” for “preincubated”, “in presence of 200-fold excess” for “followed by addition”; assay type: cell-based; settings: tested as the 3H-labelled form
[22] = target: T1, Neuropeptide Y receptor type 4; experiment: as §4, with “half life at 1.5 uM incubated” for “rate constant preincubated”, “in presence of 200-fold excess” for “followed by addition”; assay type: cell-based; settings: tested as the 3H-labelled form

Compound | Ki [1] | Ki [2] | Intrinsic activity [3] | EC50 [4] | Intrinsic activity [5] | Kb [6] | EC50 [7] | Ki [8] | Ki [9] | Ki [10] | Ki [11] | other results
NCCN(CCNC(=O)c1ccc(C(=O)NCCOCCOCCNC(=O)/N=C(/N)NCCC[C@@H](NC(=O)C(c2ccccc2)c2ccccc2)C(=O)NCc2ccc(O)cc2)cc1)CCNC(=O)c1ccc(C(=O)NCCOCCOCCNC(=O)/N=C(/N)NCCC[C@@H](NC(=O)C(c2ccccc2)c2ccccc2)C(=O)NCc2ccc(O)cc2)cc1 | 150 nM | 630 nM | – | – | – | – | – | – | – | – | – | –
CC(C)C[C@H](NC(=O)[C@H](CCCNC(=N)N)NC(=O)[C@H](Cc1ccc(O)cc1)NC(=O)[C@H](N)CCCC[C@@H](N)C(=O)N[C@@H](Cc1ccc(O)cc1)C(=O)N[C@@H](CCCNC(=N)N)C(=O)N[C@@H](CC(C)C)C(=O)N[C@@H](CCCNC(=N)N)C(=O)N[C@@H](Cc1ccc(O)cc1)C(N)=O)C(=O)N[C@@H](CCCNC(=N)N)C(=O)N[C@@H](Cc1ccc(O)cc1)C(N)=O | 2 nM | 0.18 nM | 0.75 | 1.6 nM | 1.03 | 9.5 nM | – | – | – | – | – | –
CC(C)C[C@H](NC(=O)[C@H](CCCNC(=N)N)NC(=O)[C@H](Cc1ccc(O)cc1)NC(=O)CCCCCCC(=O)N[C@@H](Cc1ccc(O)cc1)C(=O)N[C@@H](CCCN/C(N)=N/C(=O)NCCCCN)C(=O)N[C@@H](CC(C)C)C(=O)N[C@@H](CCCNC(=N)N)C(=O)N[C@@H](Cc1ccc(O)cc1)C(N)=O)C(=O)N[C@@H](CCCNC(=N)N)C(=O)N[C@@H](Cc1ccc(O)cc1)C(N)=O (I: Y[X2]LRY-NH2 / II: YRLRY-NH2; linker I:N-II:N via Suberoyl) | – | – | 0.8 | 1.7 nM | 1.06 | 25.3 nM | 6.4 nM | 410 nM | 730 nM | 1.2 nM | 140 nM | –
[3H]CC([3H])C(=O)N[C@@H](CCCC[C@H](N)C(=O)N[C@@H](Cc1ccc(O)cc1)C(=O)N[C@@H](CCCNC(=N)N)C(=O)N[C@@H](CC(C)C)C(=O)N[C@@H](CCCNC(=N)N)C(=O)N[C@@H](Cc1ccc(O)cc1)C(N)=O)C(=O)N[C@@H](Cc1ccc(O)cc1)C(=O)N[C@@H](CCCNC(=N)N)C(=O)N[C@@H](CC(C)C)C(=O)N[C@@H](CCCNC(=N)N)C(=O)N[C@@H](Cc1ccc(O)cc1)C(N)=O (stereo partly drawn) | – | – | – | – | – | – | – | – | – | – | – | Kd [12]: 0.67 nM; Kd [13]: 9.8 nM
CCC(=O)N[C@@H](CCCC[C@H](N)C(=O)N[C@@H](Cc1ccc(O)cc1)C(=O)N[C@@H](CCCNC(=N)N)C(=O)N[C@@H](CC(C)C)C(=O)N[C@@H](CCCNC(=N)N)C(=O)N[C@@H](Cc1ccc(O)cc1)C(N)=O)C(=O)N[C@@H](Cc1ccc(O)cc1)C(=O)N[C@@H](CCCNC(=N)N)C(=O)N[C@@H](CC(C)C)C(=O)N[C@@H](CCCNC(=N)N)C(=O)N[C@@H](Cc1ccc(O)cc1)C(N)=O | 6.3 nM | 0.32 nM | 0.76 | 4 nM | 1 | – | 14 nM | 400 nM | 420 nM | 0.87 nM | 710 nM | K [14]: 0.0467 min⁻¹; K [15]: 0.0329 min⁻¹; K [16]: 0.0024 min⁻¹; Activity [17]: 10%; TIME [18]: 1.67 h; T1/2 [19]: 0.352 h; T1/2 [20]: 4.82 h; K [21]: 0.0085 min⁻¹; T1/2 [22]: 1.36 h
